# According to ChEMBL document CHEMBL4689842, “EUbOPEN Chemogenomics Library wave 1” (2021):
# Test system: Fibroblast
# Assay: Multiplex assay against human fibroblast
# Assay type: toxicity, cell-based
# Outline: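 Live cells were stained at seeding with Hoechst33342, BioTracker Green Microtubule Cytoskeleton Dye, MitoTracker Red and Annexin V Alexa Fluor 680. Following compound addition, they were imaged on a CQ1 microscope at 37°C and 5% CO2 and gated by CellPathfinder machine learning into Hoechst high-intensity objects or normal cells, with normal cells split into healthy, pyknosed or fragmented nuclei and pyknosed cells into mitotic or apoptotic. Tubulin, mitochondrial-mass and membrane-permeability phenotypes are per cents of healthy-nucleus cells.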
# [1] = 12 h, 1 µM, compound concentration 1 uM, replicate 1
# [2] = 12 h, 1 µM, compound concentration 1 uM, replicate 2
# [3] = 12 h, 10 µM, compound concentration 10 uM, replicate 1
# [4] = 12 h, 10 µM, compound concentration 10 uM, replicate 2
# [5] = 24 h, 1 µM, compound concentration 1 uM, replicate 1
# [6] = 24 h, 1 µM, compound concentration 1 uM, replicate 2
# [7] = 24 h, 10 µM, compound concentration 10 uM, replicate 1
# [8] = 24 h, 10 µM, compound concentration 10 uM, replicate 2
# [9] = 48 h, 1 µM, compound concentration 1 uM, replicate 1
# [10] = 48 h, 1 µM, compound concentration 1 uM, replicate 2
# [11] = 48 h, 10 µM, compound concentration 10 uM, replicate 1
# [12] = 48 h, 10 µM, compound concentration 10 uM, replicate 2
compound,measurement,setting,value
CCC(=O)O[C@]1(C(=O)SCF)[C@H](C)C[C@H]2[C@@H]3C[C@H](F)C4=CC(=O)C=C[C@]4(C)[C@@]3(F)[C@@H](O)C[C@@]21C [FLUTICASONE PROPIONATE],Population Apoptotic (%),[1],71%
same,Population Fragmented Nuclei (%),[1],22%
same,Population Healthy Nuclei (%),[1],45%
same,Population Hoechst High Intensity Objects (%),[1],13%
same,Population Membrane Permeable-Phenotype (%),[1],33%
same,Population Mitochondria Different-Phenotype (%),[1],0%
same,Population Mitotic Cells (%),[1],28%
same,Population Normal (%),[1],86%
same,Population Pyknosed Nuclei (%),[1],31%
same,Population Tubulin-Different-Phenotype (%),[1],40%
same,Total Cell Count,[1],76
same,Population Fragmented Nuclei (%),[2],4%
same,Population Healthy Nuclei (%),[2],78%
same,Population Hoechst High Intensity Objects (%),[2],12%
same,Population Membrane Permeable-Phenotype (%),[2],3%
same,Population Mitochondria Different-Phenotype (%),[2],9%
same,Population Normal (%),[2],87%
same,Population Pyknosed Nuclei (%),[2],16%
same,Population Tubulin-Different-Phenotype (%),[2],9%
same,Total Cell Count,[2],68
same,Population Apoptotic (%),[3],62%
same,Population Fragmented Nuclei (%),[3],26%
same,Population Healthy Nuclei (%),[3],50%
same,Population Hoechst High Intensity Objects (%),[3],16%
same,Population Membrane Permeable-Phenotype (%),[3],38%
same,Population Mitochondria Different-Phenotype (%),[3],30%
same,Population Mitotic Cells (%),[3],37%
same,Population Normal (%),[3],83%
same,Population Pyknosed Nuclei (%),[3],23%
same,Population Tubulin-Different-Phenotype (%),[3],53%
same,Total Cell Count,[3],149
same,Population Apoptotic (%),[4],28%
same,Population Fragmented Nuclei (%),[4],8%
same,Population Healthy Nuclei (%),[4],81%
same,Population Hoechst High Intensity Objects (%),[4],8%
same,Population Membrane Permeable-Phenotype (%),[4],3%
same,Population Mitochondria Different-Phenotype (%),[4],37%
same,Population Mitotic Cells (%),[4],71%
same,Population Normal (%),[4],92%
same,Population Pyknosed Nuclei (%),[4],10%
same,Population Tubulin-Different-Phenotype (%),[4],35%
same,Total Cell Count,[4],48
same,Population Apoptotic (%),[5],66%
same,Population Fragmented Nuclei (%),[5],21%
same,Population Healthy Nuclei (%),[5],62%
same,Population Hoechst High Intensity Objects (%),[5],25%
same,Population Membrane Permeable-Phenotype (%),[5],28%
same,Population Mitochondria Different-Phenotype (%),[5],0%
same,Population Mitotic Cells (%),[5],33%
same,Population Normal (%),[5],74%
same,Population Pyknosed Nuclei (%),[5],16%
same,Population Tubulin-Different-Phenotype (%),[5],34%
same,Total Cell Count,[5],75
same,Population Apoptotic (%),[6],16%
same,Population Fragmented Nuclei (%),[6],3%
same,Population Healthy Nuclei (%),[6],84%
same,Population Hoechst High Intensity Objects (%),[6],11%
same,Population Membrane Permeable-Phenotype (%),[6],11%
same,Population Mitochondria Different-Phenotype (%),[6],11%
same,Population Mitotic Cells (%),[6],83%
same,Population Normal (%),[6],88%
same,Population Pyknosed Nuclei (%),[6],11%
same,Population Tubulin-Different-Phenotype (%),[6],20%
same,Total Cell Count,[6],78
same,Population Apoptotic (%),[7],64%
same,Population Fragmented Nuclei (%),[7],30%
same,Population Healthy Nuclei (%),[7],50%
same,Population Hoechst High Intensity Objects (%),[7],12%
same,Population Membrane Permeable-Phenotype (%),[7],40%
same,Population Mitochondria Different-Phenotype (%),[7],27%
same,Population Mitotic Cells (%),[7],36%
same,Population Normal (%),[7],87%
same,Population Pyknosed Nuclei (%),[7],19%
same,Population Tubulin-Different-Phenotype (%),[7],47%
same,Total Cell Count,[7],149
same,Population Apoptotic (%),[8],58%
same,Population Fragmented Nuclei (%),[8],5%
same,Population Healthy Nuclei (%),[8],78%
same,Population Hoechst High Intensity Objects (%),[8],8%
same,Population Membrane Permeable-Phenotype (%),[8],6%
same,Population Mitochondria Different-Phenotype (%),[8],31%
same,Population Mitotic Cells (%),[8],41%
same,Population Normal (%),[8],91%
same,Population Pyknosed Nuclei (%),[8],16%
same,Population Tubulin-Different-Phenotype (%),[8],25%
same,Total Cell Count,[8],59
same,Population Apoptotic (%),[9],54%
same,Population Fragmented Nuclei (%),[9],41%
same,Population Healthy Nuclei (%),[9],43%
same,Population Hoechst High Intensity Objects (%),[9],24%
same,Population Membrane Permeable-Phenotype (%),[9],25%
same,Population Mitochondria Different-Phenotype (%),[9],0%
same,Population Mitotic Cells (%),[9],45%
same,Population Normal (%),[9],75%
same,Population Pyknosed Nuclei (%),[9],15%
same,Population Tubulin-Different-Phenotype (%),[9],38%
same,Total Cell Count,[9],95
same,Population Apoptotic (%),[10],100%
same,Population Fragmented Nuclei (%),[10],26%
same,Population Healthy Nuclei (%),[10],72%
same,Population Hoechst High Intensity Objects (%),[10],15%
same,Population Membrane Permeable-Phenotype (%),[10],5%
same,Population Mitotic Cells (%),[10],0%
same,Population Normal (%),[10],84%
same,Population Pyknosed Nuclei (%),[10],0%
same,Population Tubulin-Different-Phenotype (%),[10],26%
same,Total Cell Count,[10],120
same,Population Apoptotic (%),[11],75%
same,Population Fragmented Nuclei (%),[11],38%
same,Population Healthy Nuclei (%),[11],47%
same,Population Hoechst High Intensity Objects (%),[11],14%
same,Population Membrane Permeable-Phenotype (%),[11],29%
same,Population Mitochondria Different-Phenotype (%),[11],27%
same,Population Mitotic Cells (%),[11],25%
same,Population Normal (%),[11],85%
same,Population Pyknosed Nuclei (%),[11],14%
same,Population Tubulin-Different-Phenotype (%),[11],48%
same,Total Cell Count,[11],167
same,Population Apoptotic (%),[12],100%
same,Population Fragmented Nuclei (%),[12],29%
same,Population Healthy Nuclei (%),[12],66%
same,Population Hoechst High Intensity Objects (%),[12],35%
same,Population Membrane Permeable-Phenotype (%),[12],11%
same,Population Mitochondria Different-Phenotype (%),[12],17%
same,Population Mitotic Cells (%),[12],0%
same,Population Normal (%),[12],64%
same,Population Pyknosed Nuclei (%),[12],3%
same,Population Tubulin-Different-Phenotype (%),[12],56%
same,Total Cell Count,[12],176
